SMILES strings stand for the structures.

Type in all cases: cell-based
Assay [1] addresses T1, TREK-2 (Homo sapiens, UniProt P57789).
T1 sequence (P57789 1-538): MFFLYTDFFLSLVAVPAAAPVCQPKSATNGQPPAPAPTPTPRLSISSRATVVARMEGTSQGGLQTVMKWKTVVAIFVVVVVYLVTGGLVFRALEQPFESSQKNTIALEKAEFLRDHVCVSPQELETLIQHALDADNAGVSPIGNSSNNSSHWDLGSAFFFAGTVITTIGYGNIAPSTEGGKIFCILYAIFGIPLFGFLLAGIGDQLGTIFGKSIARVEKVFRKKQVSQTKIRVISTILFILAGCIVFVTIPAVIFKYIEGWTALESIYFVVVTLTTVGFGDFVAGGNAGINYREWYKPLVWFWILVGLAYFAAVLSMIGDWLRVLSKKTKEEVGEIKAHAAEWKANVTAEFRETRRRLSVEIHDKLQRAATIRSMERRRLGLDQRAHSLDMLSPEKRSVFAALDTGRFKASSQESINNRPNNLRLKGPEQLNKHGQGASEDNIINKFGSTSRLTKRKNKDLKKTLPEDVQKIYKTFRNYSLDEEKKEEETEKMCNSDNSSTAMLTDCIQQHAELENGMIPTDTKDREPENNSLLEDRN
The assay is described as follows: TREK-2 channel currents, BL-1249 dose-response ± TEA or THexA. To be noted: extended screening; result in words. The method, boiled down:
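TREK-2 concentration-response curves for test compound were run with and without intracellular blocker: 100 mM TEA (n ≥ 12) or 5 μM THexA (n ≥ 13). Inhibition of basal current by each blocker was also quantified.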

In assay [2] the target is T2, THIK-2 (Homo sapiens, UniProt Q9HB15).
T2 sequence (Q9HB15 1-430): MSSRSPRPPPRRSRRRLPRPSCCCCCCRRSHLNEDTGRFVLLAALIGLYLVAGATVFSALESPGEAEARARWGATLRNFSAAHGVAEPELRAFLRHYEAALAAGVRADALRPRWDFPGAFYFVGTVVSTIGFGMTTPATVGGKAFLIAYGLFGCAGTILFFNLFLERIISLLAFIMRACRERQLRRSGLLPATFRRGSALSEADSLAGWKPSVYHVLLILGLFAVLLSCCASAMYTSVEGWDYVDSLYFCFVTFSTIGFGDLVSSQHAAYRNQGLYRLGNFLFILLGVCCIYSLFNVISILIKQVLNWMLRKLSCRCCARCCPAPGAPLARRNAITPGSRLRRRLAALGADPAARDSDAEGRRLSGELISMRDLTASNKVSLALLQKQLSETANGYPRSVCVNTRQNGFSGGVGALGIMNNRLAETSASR
The assay is described as follows: Extended screening of K2P channels with BL-1249: THIK-2. To be noted: result in words.

Assay [3] deals with T3, Kv3.1 (Homo sapiens, UniProt P48547).
T3 sequence (P48547 1-511): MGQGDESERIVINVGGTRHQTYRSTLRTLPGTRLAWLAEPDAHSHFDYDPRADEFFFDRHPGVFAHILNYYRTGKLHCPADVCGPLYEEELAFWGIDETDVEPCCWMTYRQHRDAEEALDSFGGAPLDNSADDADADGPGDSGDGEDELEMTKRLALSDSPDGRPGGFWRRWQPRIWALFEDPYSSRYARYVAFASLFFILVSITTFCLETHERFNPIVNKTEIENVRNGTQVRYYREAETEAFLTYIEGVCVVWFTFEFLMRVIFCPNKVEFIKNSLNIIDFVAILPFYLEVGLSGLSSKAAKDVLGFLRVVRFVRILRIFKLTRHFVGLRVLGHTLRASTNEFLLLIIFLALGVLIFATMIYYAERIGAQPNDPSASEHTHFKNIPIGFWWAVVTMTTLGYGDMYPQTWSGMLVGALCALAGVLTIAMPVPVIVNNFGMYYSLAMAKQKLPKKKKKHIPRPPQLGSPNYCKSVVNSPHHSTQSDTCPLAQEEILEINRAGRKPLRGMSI
In words: BL-1249 on helix bundle-crossing gated channel Kv3.1. The note with it: result in words.

For assay [4], the system named is CNG channels. In words: BL-1249 on CNG channels. The note with it: result in words.
In assay [5] the target is T4, TREK-1 L304C (Homo sapiens, UniProt O95069, L304C).
T4 sequence (O95069 1-426 L304C): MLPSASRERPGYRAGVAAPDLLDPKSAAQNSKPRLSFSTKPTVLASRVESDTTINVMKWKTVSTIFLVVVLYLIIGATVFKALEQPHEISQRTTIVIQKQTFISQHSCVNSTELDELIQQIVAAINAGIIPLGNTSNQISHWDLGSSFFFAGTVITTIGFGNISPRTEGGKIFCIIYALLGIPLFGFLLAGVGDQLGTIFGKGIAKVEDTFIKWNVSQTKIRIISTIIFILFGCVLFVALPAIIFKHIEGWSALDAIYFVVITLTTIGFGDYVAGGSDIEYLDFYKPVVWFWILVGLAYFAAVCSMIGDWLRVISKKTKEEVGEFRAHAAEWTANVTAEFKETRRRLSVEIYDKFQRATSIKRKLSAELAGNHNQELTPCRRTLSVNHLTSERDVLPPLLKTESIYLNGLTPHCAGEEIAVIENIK
In words: Cysteine-modification protection: MTS-TBAO modification of TREK-1 L304C. The note with it: 10 μM MTS-TBAO; BL-1249 50 μM, ML335 50 μM, 2-APB 1 mM; result in words.

Assay [6] deals with T1, TREK-2. The assay is described as follows: Single channel recordings of TREK-2 expressed in HEK293 cells. The note with it: TREK-2 in HEK293 cells.

As to `c1ccc(-c2nn[nH]n2)c(Nc2cccc3c2CCCC3)c1` [BL-1249], in assay [1], the “activation of TREK-2” value is “potent activation”. Moreover, in assay [2], the “activation of THIK-2” value was “potent activation”. Besides, the “activation of Kv3.1” value in assay [3] is recorded as “not activated”. Besides, the “activation of CNG channels” value in assay [4] is “not activated”. Further, the “time course of irreversible pore blockade by MTS-TBAO” value in assay [5] was “markedly slowed”. For the same compound, the “single channel amplitude, outward” value in assay [6] (+100 mV, with BL-1249 (basal 17.7 ± 1.3), n = 7) is on record as 21.7 ± 1.4 pA. For the same compound, the “single channel amplitude, inward” value in assay [6] (-100 mV, with BL-1249 (basal -29.3 ± 1.5), n = 7) is listed as -34.1 ± 1.9 pA. Also, the open probability result in assay [6] (result in words) is “increase in open probability”.

These data come from paper PMC6982535 (Science (New York, N.Y.), 2019).
